Tests used:
SK-OV-3 [1] = assay: Hypoxic cytotoxicity ratio, IC50 for human SKOV3 cells in oxic condition to IC50 for human SKOV3 cells in hypoxic condition; assay type: functional
Method in brief: (§1)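 Log-phase monolayers exposed to drug for 4 h under aerobic (20% O2) or anoxic (<20 ppm O2) conditions, then sulforhodamine B staining 5 days later. IC50 interpolated as concentration lowering cell density to 50% of same-plate controls. HCR = IC50(oxic)/IC50(hypoxic), mean of intraexperiment ratios. A549 P450R line is a stable transfectant with 9-fold higher cytochrome c reduction rate than parent.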

SK-OV-3 [2] = assay: Cytotoxicity against human SKOV3 cells in oxic condition after 4 hrs by sulforhodamine B assay; assay type: functional, cell-based; conditions: SK-OV-3, 4 h; method in brief: as §1
SK-OV-3 [3] = assay: Cytotoxicity against human SKOV3 cells in hypoxic condition after 4 hrs by sulforhodamine B assay; assay type: functional, cell-based; conditions: SK-OV-3, 4 h; method in brief: as §1
HT-29 [4] = assay: Cytotoxicity against human HT-29 cells in hypoxic condition after 4 hrs by sulforhodamine B assay; assay type: functional, cell-based; conditions: HT-29, 4 h; method in brief: as §1
HT-29 [5] = assay: Cytotoxicity against human HT-29 cells in oxic condition after 4 hrs by sulforhodamine B assay; assay type: functional, cell-based; conditions: HT-29, 4 h; method in brief: as §1
HT-29 [6] = assay: Hypoxic cytotoxicity ratio, IC50 for human HT-29 cells in oxic condition to IC50 for human HT-29 cells in hypoxic condition; assay type: functional; method in brief: as §1

For `CN(C)CCOc1ccc2[nH]c(C(=O)N3CC(CCl)c4c3cc(N)c3ccc(S(C)(=O)=O)cc43)cc2c1` (stereo not given), the “Ratio IC50” value (SK-OV-3 [1]) was 1.5, the IC50 (SK-OV-3 [2]) was 18000 nM and the IC50 (SK-OV-3 [3]) was 12 nM. The IC50 (HT-29 [4]) was 16 nM, the IC50 (HT-29 [5]) was 29000 nM and the “Ratio IC50” value (HT-29 [6]) was 1.9.
`CN(C)CCOc1ccc2[nH]c(C(=O)N3CC(CCl)c4c3cc(N)c3cc(C#N)ccc43)cc2c1` (stereo not given) was tested, and the “Ratio IC50” value (SK-OV-3 [1]) was 1.1, the IC50 (SK-OV-3 [2]) was 13000 nM and the IC50 (SK-OV-3 [3]) was 12 nM. For the same compound, the IC50 (HT-29 [4]) was 8.6 nM, the IC50 (HT-29 [5]) was 17000 nM and the “Ratio IC50” value (HT-29 [6]) was 2.
For `COc1cc2cc(C(=O)N3CC(CCl)c4c3cc([N+](=O)[O-])c3cc(S(C)(=O)=O)ccc43)[nH]c2c(OC)c1OC` (stereo not given), the “Ratio IC50” value (SK-OV-3 [1]) was 1.9, the IC50 (SK-OV-3 [2]) was 17000 nM and the IC50 (SK-OV-3 [3]) was 9.3 nM. The IC50 (HT-29 [4]) was 7.2 nM, the IC50 (HT-29 [5]) was 14000 nM and the “Ratio IC50” value (HT-29 [6]) was 2.
With `CN(C)CCOc1ccc2[nH]c(C(=O)N3CC(CCl)c4c3cc([N+](=O)[O-])c3c(C#N)cccc43)cc2c1` (stereo not given) the “Ratio IC50” value (SK-OV-3 [1]) was 1.7, the IC50 (SK-OV-3 [2]) was 170 nM and the IC50 (SK-OV-3 [3]) was 0.1 nM. The IC50 (HT-29 [4]) was 0.1 nM, the IC50 (HT-29 [5]) was 120 nM and the “Ratio IC50” value (HT-29 [6]) was 1.1.
`COc1cc2cc(C(=O)N3CC(CCl)c4c3cc([N+](=O)[O-])c3cccc([N+](=O)[O-])c43)[nH]c2c(OC)c1OC` (stereo not given) was tested, and the “Ratio IC50” value (SK-OV-3 [1]) was <1.1, the IC50 (SK-OV-3 [2]) was 55000 nM and the IC50 (SK-OV-3 [3]) was > 50000 nM. For the same compound, the IC50 (HT-29 [4]) was 33000 nM, the IC50 (HT-29 [5]) was 34000 nM and the “Ratio IC50” value (HT-29 [6]) was 1.2.
